Among the data in ChEMBL document CHEMBL1155688, “New pyridinium alkaloids from a marine sponge of the genus Spongia with a human phospholipase A(2) inhibitor profile” (J Nat Prod, 2000) are inhibition, Activity and IC50 values, retold here.

One data set deals with Naja naja. Put plainly: Inhibition of Naja naja sPLA2 at 10 uM. The method, boiled down:
(§1)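 Purified enzyme (Naja naja venom, porcine pancreatic, or human recombinant synovial) in 100 mM Tris-HCl, 1 mM CaCl2, pH 7.5, preincubated 5 min at 37 °C with compound or vehicle. Then incubated 15 min with autoclaved E. coli CECT 101 membranes labelled with [3H]oleic acid. Stopped with ice-cold BSA (0.07% w/v final). Supernatant radioactivity counted after centrifugation. Mean ± SEM, n = 6.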

For a further data set, the species on record is Sus scrofa. Briefly: Inhibition of pig pancreas sPLA2 at 10 uM. The method, boiled down:
as §1

For another data set, the species on record is Homo sapiens. Put plainly: Inhibition of human synovial sPLA2 at 10 uM. A digest of the protocol: as §1
The species named for a further data set is Rattus norvegicus. Put plainly: Inhibition of rat air pouch sPLA2 at 10 uM. A digest of the protocol: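 sPLA2 source was exudate supernatant from zymosan-injected rat air pouch. Preincubated 5 min at 37 °C with compound or vehicle, then 15 min with autoclaved [3H]oleate-labelled E. coli CECT 101 membranes. Stopped with ice-cold BSA (0.07% w/v final). Released radioactivity in the supernatant counted by scintillation. Mean ± SEM, n = 6.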

The subject of another data set is Apis mellifera. Put plainly: Inhibition of bee venom sPLA2 at 10 uM. A digest of the protocol: (§2)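 Radiometric sPLA2 assay on E. coli CECT 101 membranes labelled by growth for 6–8 h at 37 °C with [3H]oleic acid, then autoclaved. Bee venom or human recombinant synovial enzyme in 100 mM Tris-HCl, 1 mM CaCl2, pH 7.5. Enzyme preincubated 5 min at 37 °C with compound or vehicle, then 15 min with membranes. Stopped with ice-cold BSA and centrifuged. Supernatant radioactivity counted by scintillation. IC50 from at least four concentrations (n = 6). Mean ± SEM.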

The subject of a further data set is RAW264.7. Put plainly: Inhibition of cPLA2 in mouse RAW264.7 cells. Type of data set: cell-based. A digest of the protocol:
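Enzyme was the cytosolic fraction of murine RAW 264.7 cells. Substrate was 1-palmitoyl-2-[14C]arachidonyl-phosphatidylcholine. Compound in methanol (<1% final) added before the enzyme, then 60 min at 37 °C. Stopped with isopropanol-heptane-0.5 M H2SO4 (10:5:1). Released arachidonate in the heptane phase was cleaned on silica gel and counted.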

The nature of data set [1]: Cytotoxicity against human neutrophils up to 10 uM by MTT assay. It is filed as cell-based. Particulars: neutrophil. A digest of the protocol:
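Viability of human neutrophils assessed by mitochondrial reduction of MTT to formazan.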
Background: Tetrazolium assays rely on reduction of a dye to a coloured formazan, in cell work by metabolically active cells.

Data set [2] is described as follows: Inhibition of human synovial sPLA2. The method, boiled down: as §2
Data set [3] in a line: Inhibition of bee venom sPLA2. Further details: species or system Apis mellifera. A digest of the protocol: as §2

SMILES strings stand for the structures. Calls of active or inactive are those of the source. No cut-off for these calls is given here.

As a reminder, the inhibition is the percentage by which the read-out fell short of the control. Lower therefore signals a response near the control. In the case of `CC1(C)CCC[C@@]2(C)C1CC[C@@]1(C)c3cc[n+](CC(=O)O)cc3CCC21.[Cl-]` (some centres not stated) [SPONGIDINE A], the inhibition with Naja naja was determined as 0.5%; in the data set filed under Sus scrofa, 18%; in the data set filed under Homo sapiens, 40.1%; in the data set listed under Rattus norvegicus it was 17.1%; in the data set with Apis mellifera it was 33.1%. Besides, the result in the data set on RAW264.7 was inactive. Also, the Activity result in data set [1] is “Not Active”.
As a reminder, the IC50 is the midpoint of a concentration-inhibition curve. Consider `C[C@]1(CO)CCC[C@]2(C)[C@H]3CC[C@@H]4C(O)O[C@@H](C5=CC(=O)OC5O)C[C@H]4[C@]3(C)CC[C@H]12` (some centres not stated) [PETROSASPONGIOLIDE P], for which the inhibition in the data set with Naja naja was determined as 8.7%; in the data set filed under Sus scrofa, 19.5%; in the data set listed under Homo sapiens, 87.2%; in the data set filed under Rattus norvegicus, 25.6%; in the data set with Apis mellifera, 5.4%. The midpoint of inhibition in data set [2], the IC50, lay at 5.8 µM. Besides, the Activity result in data set [1] is recorded as “Not Active”.
Regarding `CC(=O)OC[C@@]1(C)CCC[C@@]2(C)C1CC[C@@]1(C)c3cc[n+](CC(=O)O)cc3CCC21` (some centres not stated) [SPONGIDINE B], the inhibition came out at 0.4% in the data set with Naja naja; 14.2% in the data set listed under Sus scrofa; 34.6% in the data set filed under Homo sapiens; 17.9% in the data set filed under Rattus norvegicus; 32.2% with Apis mellifera. Further, the outcome in the data set with RAW264.7 was inactive. Further, the Activity entry in [1] is on record as “Not Active”.
`CC1=C(CC/C(C)=C/CCC2=CC[C@H](C3=CC(=O)OC3O)O[C@@H]2O)C(C)(C)CCC1` (some centres not stated) [MANOLIDE]: the inhibition in the data set filed under Sus scrofa came out at 32.3%; in the data set filed under Homo sapiens, 93.2%; in the data set listed under Rattus norvegicus, 38.4%; in the data set with Apis mellifera it was 62.5%. For the same molecule, the IC50 in data set [2] stood at 3.9 µM; in data set [3] it was 7.5 µM.
For `C[C@]1(CO)CCC[C@]2(C)[C@H]3CC[C@@H]4C=C(CC(=O)O)C(=O)C[C@H]4[C@]3(C)CC[C@H]12` [PETROSASPONGIOLIDE K], the inhibition in the data set with Naja naja was 1.3%; in the data set listed under Sus scrofa it was 14.3%; in the data set listed under Homo sapiens, 34.4%; in the data set filed under Rattus norvegicus, 18.8%; in the data set on Apis mellifera, 37.1%. The Activity result in [1] is “Not Active”.
Regarding `CC1(C)CCC[C@@]2(C)C1CC[C@@]1(C)c3cc[n+](CCS(=O)(=O)O)cc3CCC21` (some centres not stated) [SPONGIDINE D], the inhibition in the data set on Naja naja is 0%; in the data set listed under Sus scrofa, 7.6%; in the data set filed under Homo sapiens, 48.2%; in the data set listed under Rattus norvegicus it was 19.6%; with Apis mellifera, 37.6%. Further, the outcome in the data set on RAW264.7 was inactive. Moreover, the Activity result in [1] is listed as “Not Active”.
As for `CC1(C)CCC[C@@]2(C)C1CC[C@@]1(C)c3cc(CCC(=O)O)[n+](CC(=O)O)cc3CCC21.[Cl-]` (some centres not stated) [SPONGIDINE C], the inhibition was found to be 3.1% in the data set on Naja naja; 9.1% in the data set filed under Sus scrofa; 40.4% in the data set listed under Homo sapiens; 30.9% in the data set listed under Rattus norvegicus; 36.2% with Apis mellifera. Further, the outcome in the data set with RAW264.7 was inactive. Besides, in data set [1], the Activity result is “Not Active”.
